From ChEMBL document CHEMBL5223168, “Using Imidazo[2,1-b][1,3,4]thiadiazol Skeleton to Design and Synthesize Novel MNK Inhibitors” (ACS Med Chem Lett, 2023) come the findings set out here.

The source made the active and inactive calls. The rule behind the calls is not given here.

One experiment concerns 3T3-L1. Kind of experiment: Inhibition of MNK in mouse 3T3-L1 cells assessed as inhibition of eIF4E phosphorylation at 5 uM incubated for 2 hrs by Western blot analysis. In kind it is cell-based. The method in brief: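 Mouse 3T3-L1 cells exposed to compound at 5 μM for 2 h; lysates resolved by SDS-PAGE and immunoblotted for phospho-eIF4E. Reference MNK inhibitor run in parallel at 1 μM.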

Experiment [1] concerns the target MAP kinase-interacting serine/threonine-protein kinase 1 (Homo sapiens, UniProt Q9BUB5). Kind of experiment: Inhibition of MNK1 (unknown origin) incubated for 60 mins using CREB as substrate in presence of ATP by LANCE Ultra kinase assay.
Experiment [2] has as its target MAP kinase-interacting serine/threonine-protein kinase 2 (Homo sapiens, UniProt Q9HBH9). Kind of experiment: Inhibition of MNK2 (unknown origin) incubated for 60 mins using CREB as substrate in presence of ATP by LANCE Ultra kinase assay.
The test system of experiment [3] is MEF. Kind of experiment: Inhibition of MNK in MNK1 knockout mouse MEF cells assessed as inhibition of eIF4E phosphorylation at 1 uM incubated for 2 hrs by Western blot analysis. The experiment is classed as cell-based. The method in brief:
(§1)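 MEFs lacking MNK1 or MNK2 (wild-type for comparison) treated 2 h at indicated concentrations; lysates immunoblotted for p-eIF4E, which reflects the remaining MNK isoform; quantified from three independent experiments, SEM.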

Experiment [4] deals with MEF. Kind of experiment: Inhibition of MNK in MNK2 knockout mouse MEF cells assessed as inhibition of eIF4E phosphorylation at 3 uM incubated for 2 hrs by Western blot analysis. In kind it is cell-based. An outline of the steps:
as §1

In a further experiment the test system is A549. Kind of experiment: Antitumor activity against human A549 cells xenografted in BALB/C nude mouse assessed as T/C ratio at 3 mg/kg, po QD for 14 days. The conditions noted are these: time 14 day. The experiment is classed as functional. An outline of the steps:
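A549 xenografts in nude mice; compound given orally once daily at 75 or 150 mg/kg for 14 days, irinotecan reference at 3 mg/kg; tumor growth tracked as T/C ratio (relative tumor proliferation rate); body weight monitored.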

Chain of MAP kinase-interacting serine/threonine-protein kinase 1 (Q9BUB5 whole entry): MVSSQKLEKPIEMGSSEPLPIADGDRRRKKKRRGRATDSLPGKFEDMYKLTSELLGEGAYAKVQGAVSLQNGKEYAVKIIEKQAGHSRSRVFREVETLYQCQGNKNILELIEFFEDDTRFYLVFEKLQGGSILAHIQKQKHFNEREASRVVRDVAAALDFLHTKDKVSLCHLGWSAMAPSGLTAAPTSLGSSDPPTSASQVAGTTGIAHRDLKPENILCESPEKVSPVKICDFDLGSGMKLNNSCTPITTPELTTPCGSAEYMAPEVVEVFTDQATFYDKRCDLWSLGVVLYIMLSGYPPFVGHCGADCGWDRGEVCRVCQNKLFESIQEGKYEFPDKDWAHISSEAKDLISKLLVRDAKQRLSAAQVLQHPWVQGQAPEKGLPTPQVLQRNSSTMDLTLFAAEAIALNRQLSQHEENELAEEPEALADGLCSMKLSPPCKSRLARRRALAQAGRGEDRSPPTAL
Chain of MAP kinase-interacting serine/threonine-protein kinase 2 (Q9HBH9 whole entry): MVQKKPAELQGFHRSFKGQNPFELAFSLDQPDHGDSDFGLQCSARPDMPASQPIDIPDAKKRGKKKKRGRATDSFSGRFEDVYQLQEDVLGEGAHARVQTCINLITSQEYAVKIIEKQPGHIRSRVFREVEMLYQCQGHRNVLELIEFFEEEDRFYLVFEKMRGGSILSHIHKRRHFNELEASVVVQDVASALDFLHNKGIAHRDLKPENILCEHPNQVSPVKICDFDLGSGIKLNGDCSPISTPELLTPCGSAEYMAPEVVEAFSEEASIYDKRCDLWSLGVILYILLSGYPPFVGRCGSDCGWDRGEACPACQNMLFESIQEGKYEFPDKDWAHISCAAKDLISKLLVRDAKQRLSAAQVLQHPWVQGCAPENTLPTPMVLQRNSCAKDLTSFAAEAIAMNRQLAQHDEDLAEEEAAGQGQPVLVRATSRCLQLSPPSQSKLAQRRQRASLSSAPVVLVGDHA

As to `N#Cc1ccc(-c2cn3nc(-c4ccc(C(=O)N5CCCC5)cc4)sc3n2)cc1`, in the experiment on 3T3-L1, the inhibition result is “inactive”.
Consider `COC(=O)c1ccc(-c2cnc3sc(-c4ccc(C(=O)N5CCN(C)CC5)cc4)nn23)cc1`, for which the inhibition result with 3T3-L1 was “Active”. For the same molecule, the IC50 was 376 nM in experiment [1] and 105 nM in experiment [2].
For the molecule `CN(C)CC(C)(C)CNC(=O)c1ccc(-c2nn3cc(-c4ccccc4)nc3s2)cc1`, in the experiment on 3T3-L1, the inhibition result was “inactive”.
Consider `N#Cc1ccc(-c2cnc3ccc(-c4ccc(C(=O)N5CCOCC5)cc4)cn23)cc1`, for which the inhibition entry with MEF [3] is “Active”. In addition, the inhibition with MEF [4] was 50%.
In the case of `CN(C)CCNC(=O)c1ccc(-c2nn3c(-c4ccc(C#N)cc4)cnc3s2)cc1`, the half-inhibitory concentration (IC50) is 25 nM in experiment [1] and 33.4 nM in experiment [2].
As for `N#Cc1ccc(-c2cnc3sc(-c4ccc(C(=O)NCCCN5CCOCC5)cc4)nn23)cc1`, the IC50 turned out to be 31.1 nM in experiment [1] and 21.6 nM in experiment [2].
Turning to `O=C(NCCc1ccncc1)c1ccc(-c2nn3cc(-c4ccc(F)cc4)nc3s2)cc1`, the inhibition entry in the experiment on 3T3-L1 was “inactive”.
With `O=C(NCCO)c1ccc(-c2nn3cc(-c4ccccc4)nc3s2)cc1`, in the experiment on 3T3-L1, the inhibition result is “inactive”.
As to `N#Cc1ccc(-c2cnc3sc(-c4ccc(C(=O)NCCN5CCCC5)cc4)nn23)cc1`, the concentration for half-maximal inhibition (IC50) was found to be 10 nM in experiment [1] and 10.4 nM in experiment [2].
`O=C(NCCCN1CCCC1)c1ccc(-c2nn3cc(-c4ccccc4)nc3s2)cc1`: in the experiment on 3T3-L1, the inhibition result was “inactive”.
As to `CC1CCCCN1C(=O)c1ccc(-c2nn3c(-c4ccc(C#N)cc4)cnc3s2)cc1` (configuration not stated), in the experiment with 3T3-L1, the inhibition result was “Active”. The values for the IC50 in experiment [1] and in experiment [2] were 36.9 nM and 5.33 nM, respectively.
Consider `N#Cc1ccc(-c2cnc3sc(-c4ccc(C(=O)NCCO)cc4)nn23)cc1`, for which the figures for the IC50 in experiment [1] and in experiment [2] were 13.6 nM and 8.81 nM, respectively.
For `N#Cc1ccc(-c2cnc3sc(-c4ccc(C(=O)N5CCCC5)cc4)nn23)cc1`, in that order: 27.8 nM and 20.8 nM.
Regarding `CN1CCN(C(=O)c2ccc(-c3nn4c(-c5ccncc5)cnc4s3)cc2)CC1`, the inhibition result in the experiment with 3T3-L1 was “Active”. Further, the IC50 stood at 210 nM in experiment [1] and 170 nM in experiment [2].
For the molecule `CN1CCN(C(=O)c2ccc(-c3nn4cc(-c5ccc(C#N)cc5)nc4s3)cc2)CC1`, in the experiment on 3T3-L1, the inhibition entry is “inactive”.
As to `N#Cc1ccc(-c2cnc3sc(-c4ccc(C(=O)NCCCCCO)cc4)nn23)cc1`, the half-inhibitory concentration (IC50) in experiment [1] came to 42.9 nM; in experiment [2] it was 57.8 nM.
Regarding `N#Cc1ccc(-c2cnc3sc(-c4ccc(C(=O)NCCCO)cc4)nn23)cc1`, the half-inhibitory concentration (IC50) in experiment [1] amounted to 21.6 nM; in experiment [2] it was 16.7 nM.
`CCc1c2c(nc3ccc(OC(=O)N4CCC(N5CCCCC5)CC4)cc13)-c1cc3c(c(=O)n1C2)COC(=O)[C@]3(O)CC` [IRINOTECAN]: the T/C with A549 is listed as 0.4.
